# This is a sample that favours compounds with a hit; in the whole collection about 3.3% have one here.
# HTRA1 inh – blocks human HTRA1 serine peptidase; AID 504803; inhibition, % at 5.96 µM; 340,000 tested, 0.5% active; recombinant HTRA1, FP-rhodamine activity-based probe, fluorescence polarization; in the data active = inhibition above about 36%;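 note: 0% = enzyme with DMSO and 100% = wells lacking enzyme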
# SIAE primary – inhibitors of human sialic acid acetylesterase SIAE; Q9HAT2; 370,000 tested, 0.69% active; inhibition, % at 9.66 µM; SIAE FP-Rh probe binding, fluorescence polarization;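 active = inhibition above a cutoff: mean of compounds within the control limits plus 3 SD of those, cut at about 17% in these data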;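 note: 0% = plate median of compound wells and 100% = probe without SIAE protein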
# PRMT1 inh – inhibitors of human PRMT1. Q99873. recombinant PRMT1, activity-based probe fluorescence polarization. inhibition, % at 2.79 µM. 370,000 tested, 1.3% active. AID 652257;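 active = inhibition above about 21% made by adding two undisclosed values, limit read from the data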
# rCAG binder – r(CAG) repeat RNA binding. TO-PRO-1 dye displacement fluorescence. inhibition, % at 3 µM. 370,000 tested, 1.3% active. AID 651821;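 active = inhibition above the plate cutoff, the mean of all test compounds on that plate plus 3 SD, cut at about 35% in these data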;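 note: 0% = DMSO alone and 100% = 100 µM mitoxantrone as full dye displacement; higher means more dye released from RNA so lower well fluorescence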
# mABHD4 FP – inhibits mouse alpha/beta hydrolase domain 4. purified mABHD4, FP-Rh probe fluorescence polarization. inhibition, % at 8.92 µM. 370,000 tested, 0.54% active. AID 720543;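 active = inhibition exceeding the mean over every tested compound plus 3 SD, cut at about 30% in these data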;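 note: 0% = plate median of compound wells and 100% = S159A mutant with DMSO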
# Target sequence (Q8VD66 whole entry, looked up, the tested form may be a part): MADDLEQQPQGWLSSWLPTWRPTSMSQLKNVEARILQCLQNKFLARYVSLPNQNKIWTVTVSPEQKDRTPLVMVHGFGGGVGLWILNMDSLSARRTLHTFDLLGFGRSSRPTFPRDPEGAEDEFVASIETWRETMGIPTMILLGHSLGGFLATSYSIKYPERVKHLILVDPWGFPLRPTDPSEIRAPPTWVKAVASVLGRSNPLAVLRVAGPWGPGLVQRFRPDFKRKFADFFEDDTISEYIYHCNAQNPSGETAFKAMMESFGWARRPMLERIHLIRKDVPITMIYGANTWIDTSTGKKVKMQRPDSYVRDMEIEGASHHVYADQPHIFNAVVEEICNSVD
#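 System: mouse ABHD4 enzyme, wild type / Medium: HEPES pH 7.0, NaCl, Pluronic buffer / Reagent: FP-Rh activity-based fluorescent probe / Control set: S159A mutant high control, sample median low control / Detection: fluorescence polarization with parallel and perpendicular emission, 525/598 nm / Schedule: 45 min + 60 min at 25 °C / Compound dosing: 8.92 µM, single dose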
# rCAG bind conf – r(CAG) RNA repeat binding, confirmation. 4,300 tested, 70% active. shares compounds with rCAG binder. TO-PRO-1 dye displacement fluorescence. AID 652065. inhibition, % at 3 µM;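 active = inhibition above a per-plate cutoff, the mean inhibition of sample wells plus 3 SD, cut at about 35% in these data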;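 note: loss of TO-PRO-1 fluorescence as compound displaces dye from 1x1 AA loop RNA; 0% = DMSO only wells and 100% = 100 µM mitoxantrone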
# DNA CAG counter – DNA CAG dye complex inhibition counter-screen; shares compounds with rCAG binder; d(CAG) DNA oligo TO-PRO-1 dye displacement, fluorescence; inhibition, % at 3 µM; 4,300 tested, 94% active; AID 652068;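 active = inhibition above its plate's cutoff, the mean test-well inhibition plus 3 SD, cut at about 4.8% in these data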;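 note: 0% = DNA dye mix with DMSO and 100% = 100 µM mitoxantrone; hits displace the dye from DNA and so lower well fluorescence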
# * = called active by the depositor; . = no result shown.
SMILES,HTRA1 inh,SIAE primary,PRMT1 inh,rCAG binder,mABHD4 FP,rCAG bind conf,DNA CAG counter
O=c1[nH][nH]cc1C=Nc1ccccc1O,0.8,-1.8,-1.0,-1.9,1.3,.,.
CCOC1=C2[C@@H](CN(S(=O)(=O)c3ccc(C)cc3)[C@H]2c2ccccc2F)[C@H]2C(=O)N(CC)C(=O)[C@H]2C1,.,-5.2,-1.9,4.4,-2.9,.,.
Fc1cccc(Cc2c(-c3ccc(Cl)cc3)nc3ccc(Br)cn23)c1,.,-9.3,6.6,49.0*,-64.4,13.5,4.6*
O=C(CSc1nnc(-c2ccccc2F)n1C1CCCCC1)Nc1cc(C(=O)O)ccc1Cl,-3.2,5.2,2.7,38.3*,-6.7,33.7,6.9*
O=C1C(Cl)=C(NS(=O)(=O)c2ccc([N+](=O)[O-])cc2)C(=O)c2ccccc21,13.0,12.9,10.8,38.2*,30.4*,23.6,5.3*
CCSc1nnc(NC(=O)c2c(-c3ccccc3Cl)noc2C)s1,-1.8,1.8,1.7,1.6,-0.2,.,.
CC(=O)c1cc(NC(=O)c2ccccc2)c(=O)oc1C,-3.1,-0.3,19.9,2.9,-0.2,.,.
O=C1/C(=C\c2cccc([N+](=O)[O-])c2O)SC(=S)N1Cc1ccccc1,9.4,-6.2,15.8,37.3*,-27.4,93.4*,78.2*
O=C(CSc1nc2ccccc2s1)NNC(=S)Nc1ccc(Cl)cc1,15.1,-7.3,1.0,58.2*,12.2,69.1*,30.3*
CC(=O)Nc1ccc(S(=O)(=O)Nc2ncccn2)cc1,3.1,-2.3,0.2,-0.8,7.2,.,.
Cc1ccc(S(=O)(=O)Nc2c(C(=O)O)[nH]c3ccccc23)c(C)c1,-1.8,2.8,1.3,57.7*,6.4,29.8,7.3*
Cc1ccc(C)c(N2CCN(C(C(=O)NC3CCCC3)c3ccco3)CC2)c1 (stereo unspecified),.,11.3,4.6,0.1,-1.1,.,.
CN(C)c1cccc2c1C(=O)c1ccccc1C2=O,26.1,4.6,2.7,1.9,23.1,.,.
COCC(C)n1c(C)cc(C(=O)CN2c3cccc4cccc(c34)S2(=O)=O)c1C (stereo unspecified),-1.7,7.4,-1.4,4.3,8.4,.,.
O=C(COC(=O)c1cc(S(=O)(=O)Nc2ccccc2Cl)ccc1O)Nc1nc2ccccc2s1,-48.9,-54.2,-1.4,42.8*,-23.9,68.7*,31.2*
O=S1(=O)c2ccc(Br)cc2OC[C@H](Cc2ccccc2)N1Cc1cn(CCC2OCCCO2)nn1,.,0.7,-3.2,-1.2,-2.3,.,.
CC(C)N1C(=O)S/C(=C/c2ccccc2OCc2ccc(C(=O)O)cc2)C1=O,-25.5,-16.7,4.3,54.9*,-25.8,55.5*,17.1*
Cc1ccc(C)c(S(=O)(=O)C(C#N)c2nc3ccccc3nc2N2CCCC2)c1 (stereo unspecified),1.3,12.1,-1.3,0.0,-1.9,.,.
CCOC(=O)C1=C(O)/C(=C/c2ccc(-c3ccccc3C(=O)O)o2)SC1=Nc1ccc(OC)cc1,3.9,1.0,19.3,38.1*,27.9,80.0*,38.4*
Cc1ccc(C)c(NC(=O)c2ccccc2Sc2ccc([N+](=O)[O-])cc2Cl)c1,-5.9,3.4,-1.6,0.7,-1.6,.,.
COc1ccc(C(=NNc2ccccc2C(=O)O)c2ccc(OC)cc2)cc1,15.3,-8.3,0.8,82.9*,9.1,66.5*,25.8*
CN(C)C(CNC(=O)c1cccc(S(=O)(=O)Nc2ccccc2Cl)c1)c1ccco1 (stereo unspecified),-2.6,0.1,3.3,8.7,2.0,.,.
O=C(Nc1cccc(C(F)(F)F)c1)c1cccc(NS(=O)(=O)c2ccc(O)c(C(=O)O)c2)c1,-103.9,-39.9,-2.7,79.2*,-48.2,62.2*,23.7*
Cc1ccc(C)c(OC(C)C(=O)Nc2ccc(S(=O)(=O)Nc3nccs3)cc2)c1 (stereo unspecified),-3.7,-9.4,0.5,54.9*,16.6,48.1*,18.4*
O=C(NCc1ccc(Cl)cc1)c1cccnc1,0.6,-2.3,1.4,1.5,-2.8,.,.
COc1ccccc1C(=O)NC1CCCCN(Cc2ccc(Cl)cc2)C1=O (stereo unspecified),.,-2.8,3.3,1.9,-1.3,.,.
OC(c1ccccc1)(c1ccccc1)C1CCN(CCCNc2cccc(Br)c2)CC1,.,6.4,-2.5,0.8,19.5,.,.
CC(C)C[C@H]1COc2cccc(F)c2S(=O)(=O)N1Cc1cn(Cc2ccco2)nn1,.,-0.9,0.3,2.3,1.7,.,.
O=C(CCc1c[nH]c2ccccc12)N1CCN(c2ccc(F)cc2)CC1,5.0,3.1,0.8,-1.9,5.1,.,.

# Bioassay records as filed in PubChem BioAssay.
